Test results: ChEMBL document CHEMBL4602642, “Pyrola incarnata demonstrates neuroprotective effects against β-amyloid-induced memory impairment in mice” (Bioorg Med Chem Lett, 2020)
Calls of active or inactive are those of the source. No cut-off for these calls is given here.

Key:
[1] = Effect on locomotory activity in C57BL/6 mouse model of amyloid beta (25 to 35) peptide-induced memory impairment assessed as change in number of line crossing at 14 to 56 mg/kg, po administered via gavage measured for 5 mins by open field test; type: ADME, organism-based; conditions: in vivo
Method in brief: (§1)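 Open-field test after intracerebroventricular Aβ25–35 and dosing at 14, 28 or 56 mg/kg or vehicle. Line crossings and mean speed were counted during a 5-minute session. Results are mean ± SEM.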

[2] = Effect on locomotory activity in C57BL/6 mouse model of amyloid beta (25 to 35) peptide-induced memory impairment assessed as change in mean speed at 14 to 56 mg/kg, po administered via gavage measured for 5 mins by open field test; type: ADME, organism-based; conditions: in vivo; method in brief: as §1
[3] = tested on: Mus musculus; assay: Cognitive enhancing effect in C57BL/6 mouse model of amyloid beta (25 to 35) peptide-induced memory impairment assessed as reduction in escape latency time to find removed platform position at 56 mg/kg, po administered via gavage and measured on 4th day by Barnes maze test; type: functional, organism-based
Method in brief: (§2)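 Barnes maze in mice given intracerebroventricular Aβ25–35: latency to enter the escape box over the training days, plus latency and mistake counts in the probe trial, each compared with the vehicle-treated Aβ25–35 group. Results are mean ± SEM.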

[4] = tested on: Mus musculus; assay: Cognitive enhancing effect in orally dosed C57BL/6 mouse model of amyloid beta (25 to 35) peptide-induced memory impairment assessed as reduction in escape latency time to find removed platform position measured on 4th day by Barnes maze test; type: functional, organism-based
Method in brief: (§3)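 Mice given Aβ25–35 by intracerebroventricular injection were run in a Barnes maze. Latency to enter the escape box was recorded over the training sessions, and latency and mistake counts were scored in the probe trial. Results are mean ± SEM.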

[5] = tested on: Mus musculus; assay: Cognitive enhancing effect in orally dosed C57BL/6 mouse model of amyloid beta (25 to 35) peptide-induced memory impairment assessed as reduction in mistake time to find removed platform position measured on 4th day by Barnes maze test; type: functional, organism-based; method in brief: as §3
[6] = tested on: Mus musculus; assay: Cognitive enhancing effect in C57BL/6 mouse model of amyloid beta (25 to 35) peptide-induced memory impairment assessed as reduction in mistake time to find removed platform position at 56 mg/kg, po administered via gavage and measured on 4th day by Barnes maze test; type: functional, organism-based; method in brief: as §2
[7] = Effect on locomotory activity in C57BL/6 mouse model of amyloid beta (25 to 35) peptide-induced memory impairment assessed as change in mean speed of swimming at 14 to 56 mg/kg, po administered via gavage by Morris water maze test; type: ADME, organism-based; conditions: in vivo
Method in brief: (§4)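 Mice given intracerebroventricular Aβ25–35 received 14, 28 or 56 mg/kg, or an equal volume of vehicle. Morris water maze: swim speed taken on day 1, escape latency recorded in training sessions, probe trial on day 6 with the platform removed (time to target and platform crossings scored). n = 9 per group, mean ± SEM.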

[8] = tested on: Mus musculus; assay: Cognitive enhancing effect in C57BL/6 mouse model of amyloid beta (25 to 35) peptide-induced memory impairment assessed as reduction in escape latency time to find removed platform position at 14 mg/kg, po administered via gavage and measured on 5th day by Morris water maze test; type: functional, organism-based; method in brief: as §4
[9] = tested on: Mus musculus; assay: Cognitive enhancing effect in C57BL/6 mouse model of amyloid beta (25 to 35) peptide-induced memory impairment assessed as reduction in escape latency time to find removed platform position at 28 mg/kg, po administered via gavage and measured on 5th day by Morris water maze test; type: functional, organism-based; method in brief: as §4
[10] = tested on: Mus musculus; assay: Cognitive enhancing effect in C57BL/6 mouse model of amyloid beta (25 to 35) peptide-induced memory impairment assessed as reduction in escape latency time to find removed platform position at 56 mg/kg, po administered via gavage and measured on 5th day by Morris water maze test; type: functional, organism-based; conditions: in the assay text read “6th day” for “5th day”; method in brief: as §4
[11] = tested on: Mus musculus; assay: Cognitive enhancing effect in C57BL/6 mouse model of amyloid beta (25 to 35) peptide-induced memory impairment assessed as reduction in escape latency time to find removed platform position at 14 to 56 mg/kg, po administered via gavage and measured on 6th day by Morris water maze test; type: functional, organism-based; method in brief: as §4
[12] = tested on: Mus musculus; assay: Cognitive enhancing effect in C57BL/6 mouse model of amyloid beta (25 to 35) peptide-induced memory impairment assessed as reduction in time to reach the target quadrants at 14 to 56 mg/kg, po administered via gavage and measured on 6th day by Morris water maze test; type: functional, organism-based; method in brief: as §4
[13] = tested on: Mus musculus; assay: Cognitive enhancing effect in orally dosed C57BL/6 mouse model of amyloid beta (25 to 35) peptide-induced memory impairment assessed as increase in crossing numbers of target quadrants administered via gavage and measured on 6th day by Morris water maze test; type: functional, organism-based; method in brief: as §4
[14] = tested on: Mus musculus; assay: Neuroprotective activity in amyloid beta (25 to 35) peptide-induced memory impairment C57BL/6 mouse model assessed as reduction in amyloid beta (25 to 35) peptide deposition at 14 to 56 mg/kg, po administered via gavage by DAPI staining based immunohistochemical analysis; type: functional, organism-based
Method in brief: (§5)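 Hippocampal sections from Aβ25–35-injected mice after long-term dosing were immunostained for Aβ25–35 (red) and Iba-1 (green) with DAPI counterstain. Integral optical density was quantified and given as mean ± SEM.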

[15] = tested on: Mus musculus; assay: Neuroprotective activity in orally dosed amyloid beta (25 to 35) peptide-induced memory impairment C57BL/6 mouse model assessed as reduction in amyloid beta (25 to 35) peptide deposition administered via gavage by DAPI staining based immunohistochemical analysis; type: functional, organism-based; method in brief: as §5
[16] = tested on: Mus musculus; assay: Neuroprotective activity in amyloid beta (25 to 35) peptide-induced memory impairment C57BL/6 mouse model assessed as increase in number of microglia expression at 14 to 56 mg/kg, po administered via gavage by DAPI staining based immunohistochemical analysis; type: functional, organism-based; method in brief: as §5
[17] = tested on: Mus musculus; assay: Neuroprotective activity in orally dosed amyloid beta (25 to 35) peptide-induced memory impairment C57BL/6 mouse model assessed as increase in Iba1 expression administered via gavage by DAPI staining based immunohistochemical analysis; type: functional, organism-based; method in brief: as §5

For `C[C@H]1[C@H](C)CC[C@]2(C(=O)O)CC[C@]3(C)C(=CC[C@@H]4[C@@]5(C)CC[C@H](O)C(C)(C)[C@@H]5CC[C@]43C)[C@H]12` [URSOLIC ACID], the Activity [1] was “Non-Toxic”, the Activity [2] was “Non-Toxic” and the Activity [3] was “Active”. For the same compound, the Activity [4] was “Dose-dependent effect”, the Activity [5] was “Dose-dependent effect” and the Activity [6] was “Active”. The Activity [7] was “Non-Toxic”, the Activity [8] was “Active” and the Activity [9] was “Active”. For the same compound, the Activity [10] was “Active”, the Activity [11] was “Active” and the Activity [12] was “Active”. For the same compound, the Activity [13] was “Dose-dependent effect”, the Activity [14] was “Active” and the Activity [15] was “Dose-dependent effect”. The Activity [16] was “Active” and the Activity [17] was “Dose-dependent effect”.
